From ChEMBL document CHEMBL4765325, “Discovery of dihydropyrrolidones as novel inhibitors against influenza A virus” (Eur J Med Chem, 2020)

Experiments:
Influenza A virus = assay: Antiviral activity against Influenza A virus (A/Puerto Rico/8/34(H1N1)) harboring NA H274Y mutant infected in dog MDCK cells assessed as reduction in virus-induced cytopathogenicity incubated for 48 hrs by microscopic analysis; type: functional, organism-based, A/Puerto Rico/8/1934(H1N1)
Outline: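 MDCK cells were infected with each IAV strain at 100TCID₅₀ for 1 h, then washed twice with PBS. They were cultured 48 h in DMEM with two-fold serial compound dilutions and 1 mg/ml TPCK. Antiviral activity was read by an MTT-based method, giving IC₅₀ from triplicate wells as mean SD.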

[1] = Selectivity index, ratio of CC50 for dog MDCK cells to IC50 for antiviral activity against Influenza A virus (A/Puerto Rico/8/34(H1N1)) harboring NA H274Y mutant; type: toxicity; conditions: read-out: Ratio CC50/IC50
Outline: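 SI = CC50/IC50, both from MTT read-outs in MDCK cells in triplicate. Cytotoxicity: 2 × 10⁴ cells/well, overnight at 37 °C with 5% CO2, then compound at 1.56–400 µM for 48 h, MTT 4 h, DMSO, A570. Antiviral: cells infected 1 h, washed, then cultured 48 h in DMEM with TPCK and two-fold serial compound dilutions.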

Work on `CCOC(=O)C1=C(Nc2ccc(C(F)(F)F)cc2)C(=O)N(c2ccc(C(F)(F)F)cc2)C1c1ccccc1` (configuration not stated) yielded an IC50 (Influenza A virus) of 6.48 µM and a selectivity ratio [1] greater than 61.6.
